The results in this text go back to ChEMBL document CHEMBL3217723, “Optimizing PK properties of cyclic peptides: the effect of side chain substitutions on permeability and clearance()” (Medchemcomm, 2012).

Data set [1] is described as follows: Lipophilicity, log D of the compound at pH 7.4 by shake-flask method. The note with it: buffer. Type of data set: physicochemical.
Data set [2] can be described thus: Intrinsic clearance in rat liver microsomes by LC-MS/MS analysis. The following applies: read-out: CLH. The format is ADME. The method in brief:
(§1)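 Compound at 1 µM with liver microsomes (CYP 0.25 µM) in 0.1 M potassium phosphate, pH 7.4, at 37 °C. Final solvent was 0.975% acetonitrile and 0.025% DMSO. Mix prewarmed 5 min, then started with 1.3 mM NADPH; no-NADPH controls were run. Sampled at 0–60 min into acetonitrile and followed by LC-MS/MS for substrate loss. T1/2 was scaled to CLint by the well-stirred model.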
In general terms: Liver microsomes are a subcellular fraction often used to study metabolism.

The nature of data set [3]: Intrinsic clearance in human liver microsomes by LC-MS/MS analysis. The format is ADME. The following applies: read-out: CLH. The gist of the method: as §1
Data set [4] is described as follows: Cmax in male Wistar-Han rat at 2.9 mg/kg, po. Type of data set: ADME, organism-based. Also noted: dose 2.9 mg/kg, route oral. The following applies: in vivo. The method in brief: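 Jugular vein-cannulated male Wistar-Hannover rats (230-250 g), n = 3, fasted overnight and fed after the 4 h sample. Single oral dose in compound-specific vehicles (10% SEDDS:90% water, or propylene glycol with 20 mM sodium phosphate pH 7.4). Serial blood at 0.083–24 h into K2EDTA. Plasma protein-precipitated with internal standard and analysed by LC-MS/MS. Cmax read directly from individual concentration–time curves.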

Data set [5] is described as follows: Plasma clearance in male Wistar-Han rat at 0.4 mg/kg, iv. Type of data set: ADME, organism-based. Further details: dose 0.4 mg/kg, route intravenous. The method in brief:
(§2)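 Jugular vein-cannulated male Wistar-Hannover rats (230-250 g; n = 3) given a 30 s tail-vein bolus in SEDDS/dextrose or propylene glycol/20 mM sodium phosphate (pH 7.4) vehicles. Blood sampled 0.03–24 h via cannula into K2EDTA. Plasma proteins precipitated, LC-MS/MS. Non-compartmental: CLp = dose/AUC0-∞ (linear trapezoid); Vdss; T1/2 = 0.693/terminal log-linear slope.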

Data set [6] in a line: Volume of distribution at steady state in male Wistar-Han rat at 0.4 mg/kg, iv. Type of data set: ADME, organism-based. Also noted: dose 0.4 mg/kg, route intravenous. The following applies: in vivo, read-out: Vdss. The gist of the method:
as §2

The nature of data set [7]: AUC (0 to infinity) in male Wistar-Han rat at 0.4 mg/kg, iv. Type of data set: ADME, organism-based. Also noted: time infinity, dose 0.4 mg/kg, route intravenous. The note with it: plasma. The method in brief: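 Jugular vein-cannulated male Wistar-Hannover rats (230-250 g), n = 3, fed ad libitum; 30 s tail-vein injection in 10% SEDDS:90% sterile dextrose, 1:1 propylene glycol:20 mM sodium phosphate (pH 7.4), or 10% propylene glycol:90% 20 mM sodium phosphate (pH 7.4). Blood via cannula to 24 h, K2EDTA plasma, LC-MS/MS against standard curve; non-compartmental AUC0-∞ by linear trapezoid rule.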

Data set [8] in a line: AUC (0 to infinity) in male Wistar-Han rat at 2.9 mg/kg, po. The format is ADME, organism-based. The note with it: plasma. Also noted: time infinity, dose 2.9 mg/kg, route oral. The method in brief: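 Jugular vein-cannulated male Wistar-Hannover rats (230-250 g), n = 3, fasted overnight and fed after the 4 h sample; oral dosing in the i.v. formulations, except the SEDDS formulation used 90% water. Serial blood 0.083–24 h, K2EDTA plasma, LC-MS/MS against standard curve; non-compartmental AUC0-∞ by linear trapezoid rule.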

Data set [9] can be described thus: Terminal elimination half life in Wistar-Han rat at 0.4 mg/kg, iv. The note with it: in vivo, read-out: beta t1/2 (converted). Type of data set: ADME, organism-based. Further details: dose 0.4 mg/kg, route intravenous. The gist of the method: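 Jugular vein-cannulated male Wistar-Hannover rats (230–250 g, n = 3) received a tail-vein bolus over 30 s. Vehicle depended on compound: SEDDS/dextrose or propylene glycol/20 mM sodium phosphate pH 7.4. Blood was drawn at 0.03–24 h into K2EDTA and the plasma analyzed by LC-MS/MS. Non-compartmental analysis gave T1/2 = 0.693/|terminal ln-slope|.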

A short description of data set [10]: Terminal elimination half life in Wistar-Han rat at 2.9 mg/kg, po. Type of data set: ADME, organism-based. The note with it: in vivo, read-out: beta t1/2 (converted). Further details: dose 2.9 mg/kg, route oral. The gist of the method: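 Male Wistar-Hannover rats (230–250 g, n = 3), jugular-cannulated, were fasted overnight and dosed by oral gavage. Vehicle depended on compound: SEDDS/water or propylene glycol/sodium phosphate pH 7.4. Blood was collected at 0.083–24 h into K2EDTA and the plasma analyzed by LC-MS/MS. Terminal half-life came from the non-compartmental ln-concentration slope.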

The nature of data set [11]: Oral bioavailability in male Wistar-Han rat at 2.9 mg/kg. The following applies: in vivo. The format is ADME, organism-based. The method in brief:
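Male Wistar-Hannover rats (230-250 g, cannulated; n = 3) fasted overnight, fed after the 4 h sample, and dosed orally in the i.v. formulations or 10% SEDDS:90% water. Serial blood sampled 0.083–24 h into K2EDTA. Plasma measured by LC-MS/MS against a standard curve. Cmax and Tmax read from individual profiles; F = oral AUC0-∞ relative to i.v. AUC0-∞.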

Each structure is given as a SMILES string. Where a SMILES comes first, the peptide text is derived from it. [ ]: non-standard residue; d: D form. NMeY = CN[C@@H](Cc1ccc(O)cc1)C(=O)O; NMeT = CN[C@H](C(=O)O)[C@@H](C)O; dNMeL = CN[C@H](CC(C)C)C(=O)O

As for `CC(C)C[C@@H]1NC(=O)[C@H](Cc2ccc(O)cc2)N(C)C(=O)[C@H]2CCCN2C(=O)[C@H](CC(C)C)NC(=O)[C@H]([C@@H](C)O)N(C)C(=O)[C@@H](CC(C)C)N(C)C1=O` (cyclo(L[dNMeL][NMeT]L[dP][NMeY])), the logD in [1] came out at 3.17. In addition, the values for the CLint scaled in [2] and in data set [3] were 2.64 L/h/kg and 5.34 L/h/kg, respectively. In addition, the Cmax in data set [4] came to 0.105 µg/mL. Also, the clearance in [5] came out at 3.82 L/h/kg. Further, the Vd in data set [6] is 3.8 L/kg. The AUC(0-inf) came out at 0.109 µg·h/mL in [7] and 0.201 µg·h/mL in data set [8]. In addition, the half-life in data set [9] is 61.8 min; in data set [10] it was 55.2 min. In addition, the bioavailability in [11] is 23.8%.

The logD is the decadic logarithm of the distribution of all forms, ionised or not, between an organic phase and buffer at a given pH. Broadly, the Cmax is the peak of the concentration-time curve. A word on the clearance: it is the volume of plasma or blood freed of the substance per unit of time. The term AUC(0-inf) denotes the area under the concentration-time curve extrapolated to infinity. The low end stands for low exposure, the high end for high exposure. As a reminder, the bioavailability is dose-corrected exposure relative to a reference, in per cent. Low readings indicate little systemic uptake, high ones much systemic uptake.
